ChEMBL document CHEMBL1128436, “Synthesis and biological evaluation of a new series of sterols as potential hypocholesterolemic agents” (1995)
Active and inactive are the calls of the source. The calls are words filed in the database; no cut-off is given here.

What was measured:
[1] = molecular target: Low-density lipoprotein receptor (Homo sapiens) (UniProt P01130); assay: Capability of derepressing the transcription of Low density lipoprotein receptor promoter in the presence of 25-hydroxycholesterol in CHO cells measured as maximum activity at 20 ug/mL; format: cell-based
Sequence of Low-density lipoprotein receptor (Homo sapiens) (P01130 whole entry, the tested form may be a part): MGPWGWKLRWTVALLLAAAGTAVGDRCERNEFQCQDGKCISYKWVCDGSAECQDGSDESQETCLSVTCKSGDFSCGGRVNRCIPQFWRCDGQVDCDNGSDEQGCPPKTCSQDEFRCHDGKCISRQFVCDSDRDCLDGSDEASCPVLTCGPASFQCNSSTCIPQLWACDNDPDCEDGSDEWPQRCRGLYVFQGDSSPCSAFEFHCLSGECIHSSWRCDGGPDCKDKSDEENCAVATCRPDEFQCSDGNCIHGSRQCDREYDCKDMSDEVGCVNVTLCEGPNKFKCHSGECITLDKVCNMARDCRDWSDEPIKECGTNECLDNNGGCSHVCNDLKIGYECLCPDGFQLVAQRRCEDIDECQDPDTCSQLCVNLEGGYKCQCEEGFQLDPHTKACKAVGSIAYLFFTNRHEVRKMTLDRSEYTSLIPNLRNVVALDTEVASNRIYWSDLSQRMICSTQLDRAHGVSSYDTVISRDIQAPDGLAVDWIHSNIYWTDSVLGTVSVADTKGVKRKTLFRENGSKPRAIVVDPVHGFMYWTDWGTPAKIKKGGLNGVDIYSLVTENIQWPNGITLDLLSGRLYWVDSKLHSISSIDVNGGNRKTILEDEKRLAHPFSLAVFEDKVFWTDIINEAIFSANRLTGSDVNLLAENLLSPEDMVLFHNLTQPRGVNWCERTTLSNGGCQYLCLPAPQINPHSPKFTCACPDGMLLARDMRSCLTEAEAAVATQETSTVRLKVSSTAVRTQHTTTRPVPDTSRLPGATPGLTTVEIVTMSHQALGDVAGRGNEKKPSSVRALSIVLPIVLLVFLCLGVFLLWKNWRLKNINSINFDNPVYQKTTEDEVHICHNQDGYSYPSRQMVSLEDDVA
Method in brief: (§1)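 Stably transfected CHO clone S27/B30 (LDL receptor promoter fused to firefly luciferase), grown to confluence (2-3 days, 37 °C, 5% CO2). Then 24 h in serum-free assay medium (DMEM/Ham's F-12 3:1, 0.5% bovine albumin) with 25-hydroxycholesterol 0.5 μg/mL plus compound at 0.30-20 μg/mL from ethanol stock, triplicate wells. Lysate luciferase peak light per μg protein (Coomassie). EC30 = concentration giving 30% rise over control. MA = % specific induction at 20 μg/mL.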

Mesocricetus auratus [2] = species: Mesocricetus auratus; assay: Serum cholesterol level change relative to the control value (425(58)) in hamsters at a dose of 0.2% of diet for 1 week
CHO [3] = assay: Capability of derepressing the transcription of SV40 promoter in CHO cells by luciferase assay; NA= Not active within the test range 0-20 ug/mL; format: functional, cell-based; settings: Cricetulus griseus
Method in brief: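 Counter-screen in CHO clone SV40/LN9, with luciferase driven by the SV40 promoter. Confluent monolayers were given compound at 0.30-20 μg/mL for 24 h in serum-free albumin assay medium, triplicate wells. Lysates were read for luciferase peak luminescence, normalized to lysate protein.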

[4] = molecular target: Low-density lipoprotein receptor (Homo sapiens) (UniProt P01130); assay: Capability of derepressing the transcription of human Low density lipoprotein receptor promoter in the presence of 25-hydroxycholesterol in CHO cells by luciferase assay; format: cell-based; method in brief: as §1
Cricetinae gen. sp. [5] = assay: Total serum cholesterol level with relative to the control value (425(58)) in hamsters at a dose of 0.2% of diet for 1 week; format: functional, Cricetulus griseus
Cricetinae gen. sp. [6] = assay: Total serum cholesterol level with relative to the control value (313(24)) in hamsters at a dose of 0.2% of diet for 1 week; format: functional, Cricetulus griseus
Mesocricetus auratus [7] = species: Mesocricetus auratus; assay: Serum cholesterol level changes with relative to the control value (313(24)) in hamsters at a dose of 0.2% of diet for 1 week
[8] = molecular target: Low-density lipoprotein receptor (Homo sapiens) (UniProt P01130); assay: Capability of derepressing the transcription of human Low density lipoprotein receptor promoter in the presence of 25-hydroxycholesterol in CHO cells by luciferase assay; NA= Not active within the test range 0-20 ug/mL; format: cell-based; method in brief: as §1
Mesocricetus auratus [9] = species: Mesocricetus auratus; assay: Serum cholesterol level change relative to the control value (313(24)) in hamsters at a dose of 0.2% of diet for 1 week
Cricetinae gen. sp. [10] = assay: Total serum cholesterol level with relative to the control value (366(24)) in hamsters at a dose of 0.2% of diet for 1 week; format: functional, Cricetulus griseus
Cricetinae gen. sp. [11] = assay: Total serum cholesterol level with relative to the control value (320(14)) in hamsters at a dose of 0.2% of diet for 1 week; format: functional, Cricetulus griseus
Cricetinae gen. sp. [12] = assay: Serum cholesterol level changes with relative to the control value (425(58)) in hamsters at a dose of 0.2% of diet for 1 week; format: functional, Cricetulus griseus
Mesocricetus auratus [13] = species: Mesocricetus auratus; assay: Serum cholesterol level change relative to the control value (306(27)) was calculated.i n hamsters at a dose of 0.2% of diet for 1 week
Cricetinae gen. sp. [14] = assay: Total serum cholesterol level with relative to the control value (306(27) in hamsters at a dose of 0.2% of diet for 1 week; format: functional, Cricetulus griseus
CHO [15] = assay: In vitro [1-14C]-acetate]-cholesterol biosynthesis inhibition assay (14CACBI) in CHO cells; neg = Negative :no effect on biosynthesis of cholesterol; format: functional, cell-based; settings: Cricetulus griseus
Method in brief: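 Confluent CHO cells in replicate 100 mm dishes were held 20 h in assay medium without 25-hydroxycholesterol, with ethanol vehicle (0.5% v/v) or compound at 20 μg/mL. [1-14C]acetate was then added (final 1 μCi/mL) for 4 h more. Cells were scraped and sonicated, lipids separated, and the cholesterol band scraped and counted by scintillation.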

Mesocricetus auratus [16] = species: Mesocricetus auratus; assay: Serum cholesterol level change relative to the control value (366(24)) in hamsters at a dose of 0.2% of diet for 1 week
Cricetinae gen. sp. [17] = assay: Serum cholesterol level change relative to the control value (274(23)) in hamsters at a dose of 0.2% of diet for 1 week; format: functional, Cricetulus griseus
Cricetinae gen. sp. [18] = assay: Total serum cholesterol level with relative to the control value (333(23)) in hamsters at a dose of 0.2% of diet for 1 week; format: functional, Cricetulus griseus
Mesocricetus auratus [19] = species: Mesocricetus auratus; assay: Serum cholesterol level change relative to the control value (320(14)) in hamsters at a dose of 0.2% of diet for 1 week
Cricetinae gen. sp. [20] = assay: Total serum cholesterol level with relative to the control value (274(23)) in hamsters at a dose of 0.2% of diet for 1 week; format: functional, Cricetulus griseus
Mesocricetus auratus [21] = species: Mesocricetus auratus; assay: Serum cholesterol level change relative to the control value (383(13)) in hamsters at a dose of 0.2% of diet for 1 week
Mesocricetus auratus [22] = species: Mesocricetus auratus; assay: Serum cholesterol level change relative to the control value (333(23)) in hamsters at a dose of 0.2% of diet for 1 week
Cricetinae gen. sp. [23] = assay: Total serum cholesterol level with relative to the control value (383(13)) in hamsters at a dose of 0.2% of diet for 1 week; format: functional, Cricetulus griseus
Cricetinae gen. sp. [24] = assay: Total serum cholesterol level relative to the control value (274(23)) in hamsters at a dose of 0.2% of diet for 1 week; format: functional, Cricetulus griseus
Mesocricetus auratus [25] = species: Mesocricetus auratus; assay: Serum cholesterol level change relative to the control value (306(27)) in hamsters at a dose of 0.2% of diet for 1 week
[26] = molecular target: Low-density lipoprotein receptor (Homo sapiens) (UniProt P01130); assay: Luciferase activity (LDLR/Luc) expressed as light units/microg assayed in LMB the percentage specific light induction of agent over the control at concentration of 20 ug/mL was determined in vitro.; method in brief: as §1

SMILES	MA [1]	Activity (CHO [3])	EC30 [4]	Total cholesterol (Cricetinae gen. sp. [5])	Total cholesterol (Cricetinae gen. sp. [6])	Relative change (Mesocricetus auratus [7])	EC30 [8]	Activity (CHO [15])	Relative change (Cricetinae gen. sp. [17])	other results
C=C(Cl)C[C@H]1C2CC[C@H]3[C@@H]4CC[C@H]([C@H](C)CC[C@@H](CC)C(C)C)[C@@]4(C)CC[C@@H]3[C@@]2(C)CC[C@H]1O (stereo partly drawn)	120%	inactive	4.2 µM	241 mg/dL						Relative change (Mesocricetus auratus [2]): -43%
C/C=C/C[C@H]1C2CC[C@H]3[C@@H]4CC[C@H]([C@H](C)CCCC(C)C)[C@@]4(C)CC[C@@H]3[C@@]2(C)CC[C@@H]1O (stereo partly drawn)					245 mg/dL	-22%	inactive			
C=CC[C@H]1C2CC[C@H]3[C@@H]4CC[C@H]([C@H](C)CCCC(C)C)[C@@]4(C)CC[C@@H]3[C@@]2(C)CC[C@@H]1O (stereo partly drawn)					198 mg/dL	-37%	inactive			
C=CC[C@H]1C2CC[C@H]3[C@@H]4CC[C@H]([C@H](C)CCCC(C)C)[C@@]4(C)CC[C@@H]3[C@@]2(C)CC[C@H]1O (stereo partly drawn)	127%	inactive	2.9 µM	213 mg/dL	167 mg/dL			Negative	-31%	Relative change (Mesocricetus auratus [9]): -47%; Total cholesterol (Cricetinae gen. sp. [10]): 174 mg/dL; Total cholesterol (Cricetinae gen. sp. [11]): 168 mg/dL; Relative change (Cricetinae gen. sp. [12]): -50%; Relative change (Mesocricetus auratus [13]): -51%; Total cholesterol (Cricetinae gen. sp. [14]): 151 mg/dL; Relative change (Mesocricetus auratus [16]): -53%; Total cholesterol (Cricetinae gen. sp. [18]): 199 mg/dL; Relative change (Mesocricetus auratus [19]): -47%; Total cholesterol (Cricetinae gen. sp. [20]): 188 mg/dL; Relative change (Mesocricetus auratus [21]): -49%; Relative change (Mesocricetus auratus [22]): -40%; Total cholesterol (Cricetinae gen. sp. [23]): 197 mg/dL
CC(C)CCC[C@@H](C)[C@H]1CC[C@H]2[C@@H]3CCC4[C@H](Cc5ccc(Br)cc5)[C@H](O)CC[C@]4(C)[C@H]3CC[C@]12C (stereo partly drawn)	57%	inactive	6 µM						-42%	Total cholesterol (Cricetinae gen. sp. [20]): 160 mg/dL
CC(C)CCC[C@@H](C)[C@H]1CC[C@H]2[C@@H]3CC[C@H]4[C@H](Cc5ccc(F)cc5)[C@@H](O)CC[C@]4(C)[C@H]3CC[C@]12C									5%	Total cholesterol (Cricetinae gen. sp. [24]): 287 mg/dL
CCC[C@H]1C2CC[C@H]3[C@@H]4CC[C@H]([C@H](C)CCCC(C)C)[C@@]4(C)CC[C@@H]3[C@@]2(C)CC[C@H]1O (stereo partly drawn)	48%	inactive	38 µM					Negative		Relative change (Mesocricetus auratus [25]): -27%; Total cholesterol (Cricetinae gen. sp. [14]): 222 mg/dL
CC(C)CCC[C@@H](C)[C@H]1CC[C@H]2[C@@H]3CCC4[C@H](C/C=C\Cl)[C@H](O)CC[C@]4(C)[C@H]3CC[C@]12C (stereo partly drawn)				316 mg/dL			inactive			Relative change (Mesocricetus auratus [2]): -26%
C/C=C/C[C@H]1C2CC[C@H]3[C@@H]4CC[C@H]([C@H](C)CCCC(C)C)[C@@]4(C)CC[C@@H]3[C@@]2(C)CC[C@H]1O (stereo partly drawn)		inactive	11 µM		210 mg/dL	-33%		Negative		MA [26]: 86%
